Measured values: ChEMBL document CHEMBL5303300, “EUbOPEN Chemogenomics Library - Multiplex” (2023)
Where “and” joins values, the source holds several entries; their conditions need not be identical. Equal entries are not always repeated.

Test system: Fibroblast
Experiment: Multiplex assay against human fibroblast
Type: toxicity, cell-based
Settings: number of replicates 2
Procedure, shortened: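 Hoechst33342, BioTracker Green Microtubule Cytoskeleton Dye, MitoTracker Red and Annexin V Alexa Fluor 680 were added to live cells at seeding, and imaging on a CQ1 microscope at 37°C and 5% CO2 followed compound addition. Gating by CellPathfinder machine learning separated cells into Hoechst high-intensity objects or normal cells, then normal cells into healthy, pyknosed or fragmented nuclei, then pyknosed cells into mitotic or apoptotic. Per cents of healthy-nucleus cells are reported for the tubulin, mitochondrial-mass and membrane-permeability phenotypes.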

[1] = 12 h, 1 µM, compound concentration 1 uM
[2] = 12 h, 10 µM, compound concentration 10 uM
[3] = 24 h, 1 µM, compound concentration 1 uM
[4] = 24 h, 10 µM, compound concentration 10 uM
[5] = 48 h, 1 µM, compound concentration 1 uM
[6] = 48 h, 10 µM, compound concentration 10 uM

O=C(NCc1ccc(F)cc1)N1CCN2C(=O)OC(c3ccccc3)(c3ccccc3)C2C1 (stereo unspecified)
Population Apoptotic (%) [1]: 41% and 22% | Population Fragmented Nuclei (%) [1]: 12% and 10% | Population Healthy Nuclei (%) [1]: 71% and 75% | Population Hoechst High Intensity Objects (%) [1]: 0% | Population Membrane Permeable-Phenotype (%) [1]: 10% and 5% | Population Mitochondria Different-Phenotype (%) [1]: 2% and 1% | Population Mitotic Cells (%) [1]: 58% and 77% | Population Normal (%) [1]: 99% | Population Pyknosed Nuclei (%) [1]: 15% and 14% | Population Tubulin-Different-Phenotype (%) [1]: 20% and 13% | Total Cell Count [1]: 252 | Population Apoptotic (%) [2]: 58% and 35% | Population Fragmented Nuclei (%) [2]: 14% and 9% | Population Healthy Nuclei (%) [2]: 69% and 77% | Population Hoechst High Intensity Objects (%) [2]: 0% | Population Membrane Permeable-Phenotype (%) [2]: 9% and 14% | Population Mitochondria Different-Phenotype (%) [2]: 3% | Population Mitotic Cells (%) [2]: 41% and 65% | Population Normal (%) [2]: 100% and 99% | Population Pyknosed Nuclei (%) [2]: 15% and 12% | Population Tubulin-Different-Phenotype (%) [2]: 69% and 59% | Total Cell Count [2]: 153 and 155 | Population Apoptotic (%) [3]: 59% and 46% | Population Fragmented Nuclei (%) [3]: 13% and 15% | Population Healthy Nuclei (%) [3]: 72% and 73% | Population Hoechst High Intensity Objects (%) [3]: 0% | Population Membrane Permeable-Phenotype (%) [3]: 6% and 3% | Population Mitochondria Different-Phenotype (%) [3]: 1% and 0% | Population Mitotic Cells (%) [3]: 40% and 53% | Population Normal (%) [3]: 100% | Population Pyknosed Nuclei (%) [3]: 14% and 10% | Population Tubulin-Different-Phenotype (%) [3]: 19% and 12% | Total Cell Count [3]: 253 and 276 | Population Apoptotic (%) [4]: 65% and 50% | Population Fragmented Nuclei (%) [4]: 12% | Population Healthy Nuclei (%) [4]: 68% and 75% | Population Hoechst High Intensity Objects (%) [4]: 0% and 1% | Population Membrane Permeable-Phenotype (%) [4]: 7% and 2% | Population Mitochondria Different-Phenotype (%) [4]: 9% and 7% | Population Mitotic Cells (%) [4]: 34% and 50% | Population Normal (%) [4]: 99% and 98% | Population Pyknosed Nuclei (%) [4]: 19% and 12% | Population Tubulin-Different-Phenotype (%) [4]: 61% and 48% | Total Cell Count [4]: 153 and 151 | Population Apoptotic (%) [5]: 62% and 69% | Population Fragmented Nuclei (%) [5]: 15% and 10% | Population Healthy Nuclei (%) [5]: 74% and 79% | Population Hoechst High Intensity Objects (%) [5]: 0% | Population Membrane Permeable-Phenotype (%) [5]: 7% and 3% | Population Mitochondria Different-Phenotype (%) [5]: 0% | Population Mitotic Cells (%) [5]: 37% and 30% | Population Normal (%) [5]: 100% | Population Pyknosed Nuclei (%) [5]: 10% and 9% | Population Tubulin-Different-Phenotype (%) [5]: 11% and 5% | Total Cell Count [5]: 259 and 265 | Population Apoptotic (%) [6]: 45% and 83% | Population Fragmented Nuclei (%) [6]: 15% and 12% | Population Healthy Nuclei (%) [6]: 69% and 75% | Population Hoechst High Intensity Objects (%) [6]: 0% and 1% | Population Membrane Permeable-Phenotype (%) [6]: 5% | Population Mitochondria Different-Phenotype (%) [6]: 2% | Population Normal (%) [6]: 100% and 98% | Population Pyknosed Nuclei (%) [6]: 15% and 12% | Population Tubulin-Different-Phenotype (%) [6]: 53% and 43% | Total Cell Count [6]: 156 and 150

CC1=C(C)C(=O)C(C(C)(C)CC(=O)N(CCCCSC[C@H]2O[C@@H](n3cnc4c(N)ncnc43)[C@H](O)[C@@H]2O)Cc2cccc(-c3ccc(Cl)cc3)c2)=C(C)C1=O
Population Apoptotic (%) [1]: 43% and 35% | Population Fragmented Nuclei (%) [1]: 13% and 7% | Population Healthy Nuclei (%) [1]: 72% and 77% | Population Hoechst High Intensity Objects (%) [1]: 0% | Population Membrane Permeable-Phenotype (%) [1]: 1% and 6% | Population Mitochondria Different-Phenotype (%) [1]: 0% and 1% | Population Mitotic Cells (%) [1]: 56% and 64% | Population Normal (%) [1]: 100% | Population Pyknosed Nuclei (%) [1]: 14% | Population Tubulin-Different-Phenotype (%) [1]: 34% and 18% | Total Cell Count [1]: 228 and 306 | Population Apoptotic (%) [2]: 36% and 30% | Population Fragmented Nuclei (%) [2]: 11% and 17% | Population Healthy Nuclei (%) [2]: 76% and 62% | Population Hoechst High Intensity Objects (%) [2]: 0% and 1% | Population Membrane Permeable-Phenotype (%) [2]: 18% and 15% | Population Mitochondria Different-Phenotype (%) [2]: 4% and 3% | Population Mitotic Cells (%) [2]: 63% and 69% | Population Normal (%) [2]: 100% and 99% | Population Pyknosed Nuclei (%) [2]: 11% and 19% | Population Tubulin-Different-Phenotype (%) [2]: 73% and 74% | Total Cell Count [2]: 186 and 201 | Population Apoptotic (%) [3]: 57% and 51% | Population Fragmented Nuclei (%) [3]: 8% and 9% | Population Healthy Nuclei (%) [3]: 85% and 79% | Population Hoechst High Intensity Objects (%) [3]: 0% | Population Membrane Permeable-Phenotype (%) [3]: 5% and 2% | Population Mitochondria Different-Phenotype (%) [3]: 2% and 1% | Population Mitotic Cells (%) [3]: 42% and 48% | Population Normal (%) [3]: 99% and 100% | Population Pyknosed Nuclei (%) [3]: 5% and 11% | Population Tubulin-Different-Phenotype (%) [3]: 24% and 12% | Total Cell Count [3]: 235 and 305 | Population Apoptotic (%) [4]: 46% and 45% | Population Fragmented Nuclei (%) [4]: 13% and 14% | Population Healthy Nuclei (%) [4]: 78% and 68% | Population Hoechst High Intensity Objects (%) [4]: 0% | Population Membrane Permeable-Phenotype (%) [4]: 4% and 8% | Population Mitochondria Different-Phenotype (%) [4]: 13% and 17% | Population Mitotic Cells (%) [4]: 53% and 54% | Population Normal (%) [4]: 100% and 99% | Population Pyknosed Nuclei (%) [4]: 8% and 17% | Population Tubulin-Different-Phenotype (%) [4]: 78% and 83% | Total Cell Count [4]: 182 and 183 | Population Apoptotic (%) [5]: 50% | Population Fragmented Nuclei (%) [5]: 12% and 13% | Population Healthy Nuclei (%) [5]: 83% and 81% | Population Hoechst High Intensity Objects (%) [5]: 0% | Population Membrane Permeable-Phenotype (%) [5]: 3% and 1% | Population Mitochondria Different-Phenotype (%) [5]: 0% | Population Mitotic Cells (%) [5]: 50% | Population Normal (%) [5]: 99% | Population Pyknosed Nuclei (%) [5]: 3% and 5% | Population Tubulin-Different-Phenotype (%) [5]: 13% and 5% | Total Cell Count [5]: 257 and 316 | Population Apoptotic (%) [6]: 71% and 65% | Population Fragmented Nuclei (%) [6]: 18% and 20% | Population Healthy Nuclei (%) [6]: 74% and 69% | Population Hoechst High Intensity Objects (%) [6]: 0% | Population Membrane Permeable-Phenotype (%) [6]: 0% and 5% | Population Mitochondria Different-Phenotype (%) [6]: 6% and 13% | Population Mitotic Cells (%) [6]: 28% and 35% | Population Normal (%) [6]: 100% | Population Pyknosed Nuclei (%) [6]: 7% and 10% | Population Tubulin-Different-Phenotype (%) [6]: 76% and 69% | Total Cell Count [6]: 197

CN(C)CC#Cc1ccc2[nH]c3c(c2c1)-c1nc(N)ncc1CCC3
Population Apoptotic (%) [1]: 30% and 35% | Population Fragmented Nuclei (%) [1]: 32% and 18% | Population Healthy Nuclei (%) [1]: 49% and 55% | Population Hoechst High Intensity Objects (%) [1]: 0% | Population Membrane Permeable-Phenotype (%) [1]: 4% and 6% | Population Mitochondria Different-Phenotype (%) [1]: 2% and 0% | Population Mitotic Cells (%) [1]: 69% and 64% | Population Normal (%) [1]: 100% | Population Pyknosed Nuclei (%) [1]: 17% and 25% | Population Tubulin-Different-Phenotype (%) [1]: 23% and 28% | Total Cell Count [1]: 293 and 186 | Population Fragmented Nuclei (%) [2]: 25% and 22% | Population Healthy Nuclei (%) [2]: 49% and 62% | Population Hoechst High Intensity Objects (%) [2]: 0% | Population Membrane Permeable-Phenotype (%) [2]: 0% and 5% | Population Mitochondria Different-Phenotype (%) [2]: 2% and 1% | Population Mitotic Cells (%) [2]: 61% and 89% | Population Normal (%) [2]: 100% and 99% | Population Pyknosed Nuclei (%) [2]: 25% and 15% | Population Tubulin-Different-Phenotype (%) [2]: 26% and 31% | Total Cell Count [2]: 228 and 378 | Population Apoptotic (%) [3]: 48% and 47% | Population Fragmented Nuclei (%) [3]: 18% and 27% | Population Healthy Nuclei (%) [3]: 65% and 60% | Population Hoechst High Intensity Objects (%) [3]: 0% | Population Membrane Permeable-Phenotype (%) [3]: 7% and 1% | Population Mitochondria Different-Phenotype (%) [3]: 0% and 4% | Population Mitotic Cells (%) [3]: 51% and 52% | Population Normal (%) [3]: 100% and 99% | Population Pyknosed Nuclei (%) [3]: 16% and 11% | Population Tubulin-Different-Phenotype (%) [3]: 25% and 26% | Total Cell Count [3]: 221 and 287 | Population Apoptotic (%) [4]: 39% and 42% | Population Fragmented Nuclei (%) [4]: 19% and 16% | Population Healthy Nuclei (%) [4]: 62% and 56% | Population Hoechst High Intensity Objects (%) [4]: 4% and 1% | Population Membrane Permeable-Phenotype (%) [4]: 4% and 1% | Population Mitochondria Different-Phenotype (%) [4]: 4% and 3% | Population Mitotic Cells (%) [4]: 60% and 57% | Population Normal (%) [4]: 95% and 98% | Population Pyknosed Nuclei (%) [4]: 17% and 26% | Population Tubulin-Different-Phenotype (%) [4]: 52% and 43% | Total Cell Count [4]: 286 and 184 | Population Apoptotic (%) [5]: 70% and 47% | Population Fragmented Nuclei (%) [5]: 25% and 32% | Population Healthy Nuclei (%) [5]: 65% and 62% | Population Hoechst High Intensity Objects (%) [5]: 1% and 2% | Population Membrane Permeable-Phenotype (%) [5]: 3% | Population Mitochondria Different-Phenotype (%) [5]: 0% | Population Mitotic Cells (%) [5]: 29% and 52% | Population Normal (%) [5]: 98% and 97% | Population Pyknosed Nuclei (%) [5]: 9% and 5% | Population Tubulin-Different-Phenotype (%) [5]: 24% and 17% | Total Cell Count [5]: 266 and 347 | Population Apoptotic (%) [6]: 68% and 64% | Population Fragmented Nuclei (%) [6]: 13% and 6% | Population Healthy Nuclei (%) [6]: 67% and 77% | Population Hoechst High Intensity Objects (%) [6]: 0% and 5% | Population Membrane Permeable-Phenotype (%) [6]: 13% and 12% | Population Mitochondria Different-Phenotype (%) [6]: 1% and 5% | Population Mitotic Cells (%) [6]: 31% and 35% | Population Normal (%) [6]: 100% and 94% | Population Pyknosed Nuclei (%) [6]: 18% and 16% | Population Tubulin-Different-Phenotype (%) [6]: 52% and 63% | Total Cell Count [6]: 153 and 185
